PAFAH2 FP inh – PAFAH2 (human) inhibition | inhibition, % at 3.39 µM | recombinant PAFAH2, FP-rhodamine activity probe, fluorescence polarization | Q99487 | 0.99% of 340,000 active;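 active = inhibition above the mean over all tested compounds plus 3 SD, cut at about 30% in these data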;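 also: inhibitors block probe labeling of enzyme so polarization drops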
pPAFAH FP inh – pPAFAH (human) enzyme inhibition; Q13093; recombinant pPAFAH, FP-rhodamine probe fluorescence polarization; inhibition, % at 3.39 µM; 1.5% of 330,000 active; AID 463082;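 active = inhibition above the mean inhibition across the screen plus 3 SD, cut at about 25% in these data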;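 also: inhibitors block binding of the rhodamine activity-based probe so polarization drops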
ARFGAP1 inhibitor – inhibitors of rat ARFGAP1; Q62848; Arfgap1-stimulated ARF1 GTP hydrolysis, GDP FP detection; inhibition, % at 16.5 µM; 0.26% of 360,000 active;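 active = inhibition above a per-plate limit, mean inhibition of low control wells plus 3 SD, cut at about 25% in these data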
Target sequence (Q62848 1-136 limits assumed): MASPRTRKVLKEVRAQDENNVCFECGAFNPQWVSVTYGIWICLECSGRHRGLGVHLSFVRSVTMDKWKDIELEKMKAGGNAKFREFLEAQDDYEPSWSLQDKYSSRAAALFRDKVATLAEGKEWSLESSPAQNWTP
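material = rat Arfgap1 catalytic domain, aa 1-136 | also added = human ARF1(Δ1-17)-GTP substrate | compound dosing = one concentration, 16.5 µM, DMSO 1.26% | times = GTP hydrolysis reaction 2 h at 25 °C | measured by = FP, GDP Alexa 633 tracer displaced from anti-GDP antibody, 620/688 nm | evaluation = percent inhibition of Arfgap1-stimulated GTP hydrolysis | replication = single well per compound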
ASAP1 inh – blocks human ASAP1-stimulated Arf1 GTP hydrolysis. GDP FP detection. inhibition, % at 16.5 µM. 0.19% of 360,000 active. AID 624377; in the data active = inhibition above about 25%
PAFAH1B2 inh – blocks human PAF acetylhydrolase 1b catalytic subunit 2 | P68402 | recombinant PAFAH1B2, FP-rhodamine activity probe, fluorescence polarization | inhibition, % at 3.39 µM | 1.2% of 340,000 active | AID 492953;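 active = inhibition above the mean of all tested compounds plus 3 SD, cut at about 24% in these data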
Target sequence (P68402 whole entry, looked up): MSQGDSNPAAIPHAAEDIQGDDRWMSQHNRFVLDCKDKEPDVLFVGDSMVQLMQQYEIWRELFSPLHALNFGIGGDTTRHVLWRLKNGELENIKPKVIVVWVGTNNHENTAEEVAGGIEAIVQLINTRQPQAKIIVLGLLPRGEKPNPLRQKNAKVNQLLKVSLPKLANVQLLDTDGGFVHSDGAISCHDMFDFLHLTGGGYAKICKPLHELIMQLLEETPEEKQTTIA
PAFAH1B3 inh – blocks human PAF acetylhydrolase 1B catalytic subunit 3; Q15102; recombinant PAFAH1B3, FP-rhodamine probe, fluorescence polarization; inhibition, % at 3.39 µM; 0.28% of 340,000 active; AID 492972;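 active = inhibition above the screen-wide average of all tested compounds plus 3 SD, cut at about 25% in these data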
Target sequence (Q15102 whole entry, looked up): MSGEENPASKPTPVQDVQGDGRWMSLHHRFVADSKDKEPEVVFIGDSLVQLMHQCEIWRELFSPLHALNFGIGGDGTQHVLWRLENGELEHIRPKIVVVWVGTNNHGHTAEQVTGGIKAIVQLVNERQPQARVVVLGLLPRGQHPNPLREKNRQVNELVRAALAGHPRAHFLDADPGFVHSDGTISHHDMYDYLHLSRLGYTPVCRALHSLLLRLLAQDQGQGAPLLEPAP
A number is an active result; n = inactive; x = not tested or not shown. Sampled rows, rich in hits. Any-hit rate of the full collection: about 2.8%.

SMILES	PAFAH2 FP inh	pPAFAH FP inh	ARFGAP1 inhibitor	ASAP1 inh	PAFAH1B2 inh	PAFAH1B3 inh
CCCCNc1ccc2c(c1)OC[C@@H](CC(C)C)NS2(=O)=O	x	x	n	n	x	x
O=S(=O)(Nc1cccnc1)c1ccc(Cl)c(C(F)(F)F)c1	n	n	n	n	26	n
Cc1ccc(NC(=O)CN2CCC(NC(=O)c3ccccc3F)CC2)cc1C	n	n	n	n	n	n
Cc1c(NC(=O)COC(=O)COc2ccc(Nc3ccccc3)cc2)c(=O)n(-c2ccccc2)n1C	n	25	n	n	n	n
C=CCC[C@H](Cc1ccc(F)cc1)C(=O)OC[C@H](Cc1c[nH]c2ccccc12)NC(=O)[C@@H](CC=C)CC(=O)NCCO	n	27	n	n	n	n
Cc1cccc(NC(=O)COC(=O)CN2CCCCCC2=O)c1C	n	n	n	n	n	n
Cc1ccc2nc(-c3ccco3)c(Cc3cccc(F)c3)n2c1	x	x	n	n	x	x
C[C@H](OC(=O)N1CCN(C(c2ccccc2)c2ccccc2)CC1)[C@@H]1O[C@@]2(C)CCC[C@H]1O2	n	n	n	n	n	n
CC1(C)c2cc(O)ccc2OC1N1CCOCC1 (stereo unspecified)	n	n	n	n	n	n
CS(=O)(=O)N1CCSC1c1ccc(Br)cc1 (stereo unspecified)	n	n	n	n	26	n
O=C1ON=C(c2ccccc2)/C1=C/c1ccc(OS(=O)(=O)c2ccccc2)cc1	n	n	n	n	101	n
CCc1noc(C)c1C(=O)N1CC(C)SC1=Nc1ccc(Cl)cc1 (stereo unspecified)	n	n	n	n	n	n
Cc1cc(NC(=O)c2ccc(NC(=O)C3CC3)cc2)no1	n	n	n	n	n	n
CCN(CC)S(=O)(=O)c1cccc(C(=O)OCC(=O)NCc2ccccc2OC)c1	n	32	n	n	n	n
CCOc1ccc(/C=N/n2c(C3CCCCC3)n[nH]c2=S)cc1	n	n	n	n	n	n
CCCCN(CCCNC(=O)C1CCN(S(=O)(=O)CC)CC1)c1ccccc1	n	28	n	n	n	n
NC(=O)c1cccc(-c2ccnc3c2CC(C(=O)NCc2cccc(Cl)c2)O3)c1 (stereo unspecified)	x	x	n	n	x	x
Cc1ccc(CN2C(=O)C(=O)N(CC(N)=O)C2=O)cc1	n	n	n	n	n	n
CC(N)=Nc1ccc([N+](=O)[O-])cc1	n	n	n	n	n	n
CC(=O)Nc1ccc(S(=O)(=O)Nc2ccc(Cc3ccncc3)cc2)cc1	n	29	n	n	n	n
COc1cc(/C=C/C(=O)O)ccc1OS(=O)(=O)c1c(C)c(C)cc(C)c1C	n	n	n	n	25.8	n
CCOc1cc(/C=N/N=C2/NC(=O)C(CC(=O)O)S2)ccc1OCc1ccc(Cl)cc1Cl (stereo unspecified)	n	26	x	x	n	n
COc1ccc(CC(=O)OCc2csc(CC(=O)Nc3ccc(C)cc3)n2)cc1	n	27	n	n	n	n
COC(=O)C[C@H]1C[C@@H]2c3cc(NC(=O)NC4CCCC4)ccc3O[C@@H]2[C@@H](CO)O1	x	x	n	n	x	x
COc1cccc(CNC(=O)CCn2ccc3cc(S(=O)(=O)N4CCC(C)CC4)ccc32)c1	n	n	n	n	25	n
SMILES	PAFAH2 FP inh	pPAFAH FP inh	ARFGAP1 inhibitor	ASAP1 inh	PAFAH1B2 inh	PAFAH1B3 inh
COC(=O)CNC(c1ccccc1)c1cc(Br)ccc1NC(=O)CNC(=O)OCc1ccccc1 (stereo unspecified)	n	29.4	x	x	n	n
O=C(O/N=C1/CCSc2ccccc21)c1ccc(F)cc1	47.2	n	x	x	24.4	n
CS(=O)(=O)N1CCC(C(=O)NNC(=O)Nc2ccc(F)c(Cl)c2)CC1	n	n	n	n	n	n
Cc1ccc(-n2cccc2/C=C2/C(=N)N3C(=NC2=O)SN=C3S(C)(=O)=O)cc1	n	n	n	n	28	n
COc1cc(S(=O)(=O)Nc2ccc(Br)cc2)ccc1N	n	25	n	n	n	n
O=C(O)CC1NC(=S)N(Cc2ccccc2)C1=O (stereo unspecified)	x	x	n	n	x	x
Cc1ccccc1C(=O)Nc1ccc(O)cc1C(=O)O	n	n	n	n	n	n
CC1=C(C(=O)OC2CCCCCCC2)C(c2ccc(O)cc2)NC(=O)N1 (stereo unspecified)	n	n	n	n	25	n
CCCc1ccc(Oc2cc(Cl)nc(N)n2)cc1	n	26	n	n	n	n
Brc1ccc(CSc2nnc(-c3ccco3)o2)cc1	n	n	n	n	26.5	n
Cn1cc(SCC(=O)NC2CCCC2)c2ccccc21	n	n	n	n	n	n
CC(=O)c1c2c3c(cccc3n(C)c1=O)C(=O)c1ccccc1-2	x	n	x	x	x	x
O=C(NCc1ccco1)c1ccccc1NS(=O)(=O)c1ccc(Cl)s1	n	n	n	n	n	n
COC(=O)[C@]12C[C@H](CC(=O)NCC3CCCCC3)C(=O)N(Cc3ccccc3)C1=C[C@H](C1CCCC1)O[C@@H]2C	x	x	n	n	x	x
O=C(NCc1ccc(F)cc1)C1CCN(S(=O)(=O)c2cccc3nonc23)CC1	n	n	n	n	n	n
Cc1c(Cc2ccccc2)sc(/N=C/c2c(O)ccc3ccccc23)c1C(N)=O	n	32.1	x	x	n	n
CCOc1ncccc1C(=O)OCC(=O)Nc1c(C)cc(C)cc1C	34	26	n	n	n	n
COc1cc(/C=C(\CCC(=O)O)c2nc3ccccc3s2)ccc1OCC(=O)Nc1c(Cl)cccc1Cl	n	n	n	n	66.9	n
COc1ccc(-c2csc(C(NC(C)=O)c3cccc(F)c3)n2)cn1 (stereo unspecified)	x	x	n	n	x	x
O=C(CSc1ccc(Cl)cc1)N/N=C/c1ccc([N+](=O)[O-])o1	n	n	n	n	29	n
COc1cc(C2Nc3cccc4cccc(c34)N2)ccc1OC(C)=O	n	n	x	x	n	38
COc1cccc(CN2CCC(Oc3ccc(C(=O)NCc4ccccn4)cc3)CC2)c1O	n	x	n	n	n	n
C=CC[n+]1c(-c2ccc(Cl)cc2Cl)csc1Nc1ccc(NC(C)=O)cc1	33	25	n	n	n	n
O=C(NNC(=O)C12CC3CC(CC(C3)C1)C2)c1cccc([N+](=O)[O-])c1	n	n	n	n	30	n
C#CCn1c(=NC(=O)c2sc3ccccc3c2Cl)sc2cc(S(N)(=O)=O)ccc21	n	n	82	n	n	n
CN(C)c1ccc(C=c2c3cc([N+](=O)[O-])ccc3n3c2cc(-c2ccccc2)[n+]3C)cc1	n	x	39	n	n	n
COc1ccccc1CNS(=O)(=O)CCNCCc1ccccc1	n	x	n	n	n	n

Assay outcomes as filed in PubChem BioAssay.
